Source: ChEMBL document CHEMBL2331121, “Design, synthesis, and pharmacological characterization of N- and O-substituted 5,6,7,8-tetrahydro-4H-isoxazolo[4,5-d]azepin-3-ol analogues: novel 5-HT(2A)/5-HT(2C) receptor agonists with pro-cognitive properties” (J Med Chem, 2013)
The source made the active and inactive calls. The rule behind the calls is not given here.

How the values were obtained:
[1] = biological target: T1, 5-hydroxytryptamine receptor 2C (Homo sapiens) (UniProt P28335); assay: Antagonist activity at human 5HT2C receptor expressed in HEK293 cells assessed as inhibition of 5HT-induced intracellular calcium release at 1 mM measured for 90 secs by fluorescence assay; type: functional, cell-based
T1 sequence (whole entry): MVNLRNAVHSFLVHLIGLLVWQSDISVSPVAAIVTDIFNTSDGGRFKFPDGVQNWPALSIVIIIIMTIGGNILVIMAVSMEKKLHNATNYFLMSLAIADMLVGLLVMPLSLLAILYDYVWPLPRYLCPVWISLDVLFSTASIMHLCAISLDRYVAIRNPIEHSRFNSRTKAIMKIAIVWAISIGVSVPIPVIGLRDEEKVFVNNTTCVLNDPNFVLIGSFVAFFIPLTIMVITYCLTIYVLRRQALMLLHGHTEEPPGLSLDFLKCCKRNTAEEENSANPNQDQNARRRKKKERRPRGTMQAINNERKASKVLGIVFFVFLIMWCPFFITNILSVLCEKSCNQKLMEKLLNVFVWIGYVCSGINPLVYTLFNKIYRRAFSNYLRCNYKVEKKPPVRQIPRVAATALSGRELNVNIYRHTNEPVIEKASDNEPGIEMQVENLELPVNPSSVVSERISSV
Procedure, shortened: (§1)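 Fluo-4/Ca²⁺ read-out in stable h5-HT2A or h5-HT2C HEK293 cells (HBSS/HEPES/probenecid buffer, pH 7.4). Antagonist was added after the dye-loading wash, then cells were challenged with an EC₇₅−EC₈₅ concentration of 5-HT. Emission at 525 nm was monitored up to 90 s after agonist addition. Duplicate, repeated in independent experiments.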

[2] = biological target: T2, 5-hydroxytryptamine receptor 2A (Homo sapiens, UniProt P28223); assay: Antagonist activity at human 5HT2A receptor expressed in HEK293 cells assessed as inhibition of 5HT-induced intracellular calcium release at 1 mM measured for 90 secs by fluorescence assay; type: functional, cell-based; procedure, shortened: as §1
[3] = biological target: T3, 5-hydroxytryptamine receptor 2C (Homo sapiens, UniProt P28335); assay: Displacement of [3H]mesulergine from human 5HT2C receptor expressed in tsA201 cell membranes after 1 hr by scintillation counting analysis
T3 sequence (P28335 whole entry): T1 sequence (whole entry)

[4] = biological target: T2, 5-hydroxytryptamine receptor 2A; assay: biochemical; type: cell-based, tsA201
[5] = biological target: T1, 5-hydroxytryptamine receptor 2C (Homo sapiens); assay: Agonist activity at human 5HT2C receptor expressed in HEK293 cells assessed as induction of intracellular calcium release at 1 mM measured for 90 secs by fluorescence assay; type: functional, cell-based
Procedure, shortened: (§2)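 Stable polyclonal h5-HT2A or h5-HT2C HEK293 cells plated on poly-D-lysine wells, loaded next day with Fluo-4/AM for 1 h at 37 °C. Buffer was HBSS with 20 mM HEPES, 1 mM CaCl₂, 1 mM MgCl₂, 2.5 mM probenecid, pH 7.4. Fluorescence read at 485/525 nm before and up to 90 s after agonist addition. Responses normalised to 5-HT on the same plate. Duplicate, 4−10 experiments.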

[6] = biological target: T2, 5-hydroxytryptamine receptor 2A; assay: Agonist activity at human 5HT2A receptor expressed in HEK293 cells assessed as induction of intracellular calcium release at 1 mM measured for 90 secs by fluorescence assay; type: functional, cell-based; procedure, shortened: as §2
[7] = biological target: T3, 5-hydroxytryptamine receptor 2C; assay: Agonist activity at human 5HT2C receptor expressed in HEK293 cells assessed as induction of intracellular calcium release measured for 90 secs by fluorescence assay; type: functional, cell-based
[8] = biological target: T2, 5-hydroxytryptamine receptor 2A; assay: Agonist activity at human 5HT2A receptor expressed in HEK293 cells assessed as induction of intracellular calcium release measured for 90 secs by fluorescence assay; type: functional, cell-based
[9] = biological target: T4, 5-hydroxytryptamine receptor 2C (Rattus norvegicus) (UniProt P08909); assay: Displacement of [125I]-N-(p-I-Bn)-THAZ from 5HT2C in rat cerebral cortex membrane up to 50 uM after 1 hr by scintillation counting analysis; type: cell membranes
T4 sequence (whole entry): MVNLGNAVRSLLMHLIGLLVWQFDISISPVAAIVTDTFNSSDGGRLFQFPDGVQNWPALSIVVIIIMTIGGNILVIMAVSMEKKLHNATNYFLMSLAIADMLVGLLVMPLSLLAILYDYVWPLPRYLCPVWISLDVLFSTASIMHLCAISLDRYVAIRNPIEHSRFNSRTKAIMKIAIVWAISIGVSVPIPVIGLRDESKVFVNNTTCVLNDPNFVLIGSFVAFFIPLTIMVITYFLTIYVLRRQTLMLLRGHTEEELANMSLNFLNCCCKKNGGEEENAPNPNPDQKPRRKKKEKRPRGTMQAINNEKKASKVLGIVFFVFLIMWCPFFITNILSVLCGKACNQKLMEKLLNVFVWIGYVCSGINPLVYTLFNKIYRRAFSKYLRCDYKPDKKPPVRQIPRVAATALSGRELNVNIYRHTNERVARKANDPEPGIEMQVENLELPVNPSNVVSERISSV

[10] = biological target: T4, 5-hydroxytryptamine receptor 2C (Rattus norvegicus); assay: Displacement of [125I]-N-(p-I-Bn)-THAZ from 5HT2C in rat cerebral cortex membrane at 300 uM after 1 hr by scintillation counting analysis; type: cell membranes
[11] = biological target: T1, 5-hydroxytryptamine receptor 2C (Homo sapiens); assay: Agonist activity at human 5HT2C receptor expressed in HEK293 cells assessed as accumulation of IP1 incubated for 1 hr at 37 degC followed by 15 mins at RT by TR-FRET assay relative to 5HT; type: functional, cell-based
Procedure, shortened: (§3)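 Polyclonal HEK293 lines stably expressing human 5-HT2A (variant 1) or 5-HT2C (INI isoform), detached and suspended at 1 × 10⁷ cells/mL in HBSS with 20 mM HEPES, 1 mM CaCl₂, 1 mM MgCl₂, pH 7.4. Ligands in buffer with 40 mM LiCl. Incubated 1 h at 37 °C, then 15 min RT. IP1 read by HTRF 665/615 ratio. Triplicate, at least four times.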

[12] = biological target: T2, 5-hydroxytryptamine receptor 2A; assay: Agonist activity at human 5HT2A receptor expressed in HEK293 cells assessed as accumulation of IP1 incubated for 1 hr at 37 degC followed by 15 mins at RT by TR-FRET assay relative to 5HT; type: functional, cell-based; procedure, shortened: as §3
[13] = biological target: T1, 5-hydroxytryptamine receptor 2C (Homo sapiens); assay: Agonist activity at human 5HT2C receptor expressed in HEK293 cells assessed as induction of intracellular calcium release by fluorescence assay relative to 5HT; type: functional, cell-based
Procedure, shortened: (§4)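 Stable polyclonal 5-HT2A or 5-HT2C HEK293 cells seeded on poly-D-lysine plates (6 × 10⁴ cells/well). Next day loaded with Fluo-4/AM for 1 h at 37 °C in HBSS/20 mM HEPES/1 mM CaCl₂/1 mM MgCl₂/2.5 mM probenecid, pH 7.4. Fluorescence (485 ex/525 em) recorded before and up to 90 s after agonist. Response relative to 5-HT on the same plate. Duplicate, at least three times.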

[14] = biological target: T2, 5-hydroxytryptamine receptor 2A; assay: Agonist activity at human 5HT2A receptor expressed in HEK293 cells assessed as induction of intracellular calcium release by fluorescence assay relative to 5HT; type: functional, cell-based; procedure, shortened: as §4
[15] = biological target: T2, 5-hydroxytryptamine receptor 2A; assay: Agonist activity at human 5HT2A receptor expressed in HEK293 cells assessed as accumulation of IP1 incubated for 1 hr at 37 degC followed by 15 mins at RT by TR-FRET assay; type: functional, cell-based
[16] = biological target: T3, 5-hydroxytryptamine receptor 2C; assay: Agonist activity at human 5HT2C receptor expressed in HEK293 cells assessed as accumulation of IP1 incubated for 1 hr at 37 degC followed by 15 mins at RT by TR-FRET assay; type: functional, cell-based
[17] = biological target: T2, 5-hydroxytryptamine receptor 2A; assay: Agonist activity at human 5HT2A receptor expressed in HEK293 cells assessed as induction of intracellular calcium release up to 1000 uM measured up to 90 secs by fluorescence assay; type: functional, cell-based; procedure, shortened: as §4

T2 sequence (P28223 whole entry): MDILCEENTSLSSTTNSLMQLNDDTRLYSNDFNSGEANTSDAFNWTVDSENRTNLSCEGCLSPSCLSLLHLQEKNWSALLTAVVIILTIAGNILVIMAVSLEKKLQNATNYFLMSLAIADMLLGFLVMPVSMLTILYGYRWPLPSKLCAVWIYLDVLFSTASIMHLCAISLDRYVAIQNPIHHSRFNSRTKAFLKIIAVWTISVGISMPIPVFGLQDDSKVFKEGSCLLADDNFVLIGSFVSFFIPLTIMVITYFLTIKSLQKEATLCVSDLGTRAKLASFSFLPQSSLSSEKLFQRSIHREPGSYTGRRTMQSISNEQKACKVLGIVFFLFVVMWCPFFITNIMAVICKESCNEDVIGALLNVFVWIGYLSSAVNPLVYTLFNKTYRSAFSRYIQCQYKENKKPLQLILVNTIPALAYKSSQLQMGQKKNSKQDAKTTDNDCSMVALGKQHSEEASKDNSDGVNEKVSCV

SMILES	Activity [1]	Activity [2]	Ki [3]	Ki ([4]; read-out: Ki)	Activity [5]	Activity [6]	EC50 ([7]; hek293, read-out: EC50)	EC50 ([7]; read-out: pEC50 (converted))	EC50 ([8]; hek293, read-out: EC50)	EC50 ([8]; read-out: pEC50 (converted))	further results
CCOc1noc2c1CCN(C)CC2	inactive	inactive	> 300 µM	> 300 µM	inactive	inactive	> 1000 µM	> 1000 µM	> 1000 µM	> 1000 µM	Ki ([4]; read-out: pKi (converted)): > 316 µM
CCn1oc2c(c1=O)CCNC2	inactive	inactive			inactive	inactive	> 1000 µM	> 1000 µM	> 1000 µM	> 1000 µM	
Cc1cc2c(cc1Cl)N(C(=O)Nc1ccc(Oc3cccnc3C)nc1)CC2											Activity [9]: inactive
CC(=O)OCC[N+](C)(C)C											Activity [10]: inactive
Cn1oc2c(c1=O)CNCC2	inactive	inactive			inactive	inactive	> 1000 µM	> 1000 µM	> 1000 µM	> 1000 µM	
O=c1c2c(on1Cc1cccc(I)c1)CCNCC2			4.8 µM								
O=c1c2c(on1Cc1ccccc1)CCNC2	inactive	inactive			inactive	inactive	> 1000 µM	> 1000 µM	> 1000 µM	> 1000 µM	
CN1CCc2on(C)c(=O)c2CC1	inactive	inactive	> 300 µM	> 300 µM	inactive	inactive	> 1000 µM	> 1000 µM	> 1000 µM	> 1000 µM	Ki ([4]; read-out: pKi (converted)): > 316 µM
Clc1cccc(COc2cncc(N3CCNCC3)n2)c1			0.0093 µM	0.081 µM							Emax [11]: 109%; Emax [12]: 90%; Emax [13]: 103%; Emax [14]: 88%; EC50 [15]: 0.14 µM; EC50 [16]: 0.0081 µM; EC50 ([7]; read-out: EC50): 0.0019 µM; EC50 ([8]; read-out: EC50): 0.076 µM
O=c1c2c(on1Cc1ccccc1)CCCNC2	inactive	inactive			inactive	inactive	> 1000 µM	> 1000 µM	> 1000 µM	> 1000 µM	
O=c1c2c(on1Cc1ccccc1I)CCNCC2			7.2 µM								
COc1noc2c1CCNCC2			300 µM	300 µM							Emax [13]: 80%; Activity [17]: Active; EC50 ([7]; read-out: EC50): 12 µM
CCOc1noc2c1CCNC2	inactive	inactive			inactive	inactive	> 1000 µM	> 1000 µM	> 1000 µM	> 1000 µM	
